# Experimental data taken from PubChem BioAssay.
# Activity calls are given as the source filed them.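 Rule for the calls, unless noted: active = fluorescence slope higher than the sample average by over 3 SD (cut at about -0.22 in these data, passing the limit was not always enough); inactive = the rest.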
# What was measured:
# [1] = inhibitors of TNFa-induced NFkB p65 translocation, primary screen, imaging, HUVEC, MLSMR starter and 10KST1 sets (AID 438;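 active = inhibition above 20% together with a positive visual image hit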;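 note: compound added about 3h40 before a 20 min TNFalpha stimulation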;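 for inhibition: signal is the nuclear over cytoplasmic p65 intensity ratio per well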); settings: HUVEC TNFa-induced p65 nuclear translocation; cell count: measured here: nuclei count (cytotoxicity indicator), at 2.08 µM; inhibition: at 2 µM, stronger effect = higher value, 0% TNFa-plus-vehicle, 100% no-TNFa wells
# [2] = reduction of polyQ htt aggregates in cells – imaging, exon1htt(103Q)mCFP cells, high-content imaging, primary screen (AID 483;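 active = visual image review flags a hit and inhibition of aggregation exceeds 20%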;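 note: compound exposure lasted 3 days before fixation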;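 for nuclei count: percent of the per-plate median nuclei count of sample wells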); settings: exon1htt(103Q)mCFP cell line, aggregate imaging, at 2 µM; inhibition of aggregation: stronger effect = higher value; nuclei count: measured here: cell count, toxicity
# [3] = endothelial E-selectin expression blockers – imaging, HUVEC, immunofluorescence, MLSMR starter and 10KST1 sets, primary screen (AID 487;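 active = visually confirmed hit in the image check and inhibition above 20%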;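 for inhibition: signal is fraction of cell area covered by stained E-selectin grains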;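 for nuclei count: 100% = median nuclei count of all wells on the same plate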); settings: HUVEC TNFalpha-induced E-selectin immunofluorescence imaging, at 2 µM; inhibition: stronger effect = higher value; nuclei count: measured here: cell number, toxicity
# [4] = target: Voltage-gated potassium channel subunit beta-2 (Rattus norvegicus) (UniProt P62483); experiment: inhibitors of rat Kvbeta2 reductase activity – biochemical, NADPH fluorescence, primary screen (AID 622); settings: recombinant KvBeta, 4-cyanobenzaldehyde reduction, at 10 µM, stronger effect = higher value;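 note: slope of raw intensity against log time taken from 70 to 1610 s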
# [5] = target: Voltage-gated potassium channel subunit beta-2 (Rattus norvegicus) (UniProt P62483); experiment: enhancers of rat Kvbeta2 NADPH turnover – biochemical, NADPH fluorescence, primary screen (AID 623;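 active = NADPH fluorescence slope more negative than the mean of all samples by about 3 SD, 99.7% confidence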;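 note: fluorescence intensity change per second fitted from 20 to 320 s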); settings: Recombinant KvBeta, NADPH fluorescence decrease slope, 10 min; at 10 µM; stronger effect = lower value
# [6] = target: Muscarinic acetylcholine receptor M4 (Homo sapiens) (UniProt P08173); experiment: M4-linked GIRK flux change, two-sided – cell-based, HEK293 M4/GIRK, thallium flux, BTC-AM, M4 allosteric agonist project, primary screen (AID 625;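 active = fluorescence slope after compound addition differing from the mean of all tested samples at 99.7% confidence, mostly higher but some lower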;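 note: thallium influx through GIRK channels coupled to M4 in HEK293 cells with BTC-AM dye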); settings: at 10 µM, actives lie on both sides
# Procedure, shortened: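 Material: HEK293 cells with M4 receptor and GIRK channels; Times: cells overnight at 37 °C, BTC-AM loading 1 h, reads 2 min total; Technique: kinetic BTC-AM fluorescence sampled at 1 Hz, 10 s pre-addition baseline; Read-out basis: slope over 15–24 s of trace normalized to starting intensity; Controls: carbachol positive, DMSO negative.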
# [7] = blockers of RIG-like receptor reporter activation – cell-based, Sendai virus stimulus, luciferase, 10K MLSCN set, TLR/RLR signaling modifier project, primary screen (AID 602276;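 active = inhibition at or above 50% at 10 µM; inactive = inhibition below 50%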;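 note: firefly luciferase from ISG56 promoter only with Renilla not read in this screen; 0% = Sendai virus plus DMSO and 100% = medium plus DMSO without virus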); settings: HEK293 RL24 IRF3 luciferase reporter, at 10 µM, stronger effect = higher value
# [8] = TLR3 IRF3 reporter activation blockers – cell-based, poly I:C stimulus, luciferase, 10K MLSCN set, primary screen (AID 602277;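 active = inhibition of the reporter signal at or above 50%; inactive = inhibition below 50%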); settings: HEK293-TLR3 RL24 IRF3 luciferase reporter, at 10 µM, stronger effect = higher value
# Sequence of Muscarinic acetylcholine receptor M4 (Homo sapiens) (P08173 whole entry, looked up): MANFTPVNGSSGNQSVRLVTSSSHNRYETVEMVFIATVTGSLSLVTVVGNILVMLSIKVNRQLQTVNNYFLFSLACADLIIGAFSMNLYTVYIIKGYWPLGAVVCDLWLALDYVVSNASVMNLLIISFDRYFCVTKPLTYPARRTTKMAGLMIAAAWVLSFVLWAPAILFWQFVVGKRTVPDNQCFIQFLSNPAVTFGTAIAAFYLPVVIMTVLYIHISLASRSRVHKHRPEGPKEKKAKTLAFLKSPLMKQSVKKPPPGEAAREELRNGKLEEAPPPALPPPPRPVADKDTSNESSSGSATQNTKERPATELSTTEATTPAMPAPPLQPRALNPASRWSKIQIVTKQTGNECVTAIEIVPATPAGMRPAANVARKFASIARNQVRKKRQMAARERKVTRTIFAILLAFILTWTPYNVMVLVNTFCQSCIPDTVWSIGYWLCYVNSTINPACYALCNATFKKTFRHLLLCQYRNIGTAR
# Sequence of Voltage-gated potassium channel subunit beta-2 (Rattus norvegicus) (P62483 whole entry, looked up): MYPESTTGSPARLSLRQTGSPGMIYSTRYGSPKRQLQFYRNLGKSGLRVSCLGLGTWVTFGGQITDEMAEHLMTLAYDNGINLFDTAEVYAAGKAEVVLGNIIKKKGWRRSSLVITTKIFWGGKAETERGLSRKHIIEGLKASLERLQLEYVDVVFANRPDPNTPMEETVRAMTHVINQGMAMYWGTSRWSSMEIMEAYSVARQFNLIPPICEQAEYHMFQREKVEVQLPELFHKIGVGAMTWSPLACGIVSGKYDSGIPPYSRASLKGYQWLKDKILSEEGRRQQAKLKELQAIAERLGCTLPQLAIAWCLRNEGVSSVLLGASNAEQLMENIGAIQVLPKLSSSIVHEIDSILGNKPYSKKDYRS
structure (smiles),measurement,setting,value
Cc1ccc(S(=O)(=O)NC(C(=O)OCC(=O)NC2CCS(=O)(=O)C2)C(C)C)cc1 (stereo not drawn),cell count,[1],654
same,inhibition,[1],-10.1% (inactive)
same,inhibition of aggregation,[2],9.6% (inactive)
same,nuclei count,[2],93.4%
same,inhibition,[3],-40.2% (inactive)
same,nuclei count,[3],109%
same,fluorescence slope,[4],-0.578 (inactive)
same,NADPH fluorescence slope,[5],9.1e-06 (inactive)
same,fluorescence slope,[6],0.0094 (inactive)
same,inhibition,[7],-14% (inactive)
same,inhibition,[8],18.4% (inactive)
COc1cc(C(=O)Nc2cc(Cl)ccc2C)c(-n2cnnn2)cc1OC,cell count,[1],715
same,inhibition,[1],8.8% (inactive)
same,inhibition of aggregation,[2],15.8% (inactive)
same,nuclei count,[2],83.5%
same,inhibition,[3],-62.1% (inactive)
same,nuclei count,[3],117%
same,fluorescence slope,[4],-0.474 (inactive)
same,NADPH fluorescence slope,[5],0.00014 (inactive)
same,fluorescence slope,[6],0.00699 (inactive)
same,inhibition,[7],13.5% (inactive)
same,inhibition,[8],15.4% (inactive)
CCC1(CC)C(=O)C(C)(C)C(=O)OC1c1cccs1 (stereo not drawn),cell count,[1],750
same,inhibition,[1],-8.8% (inactive)
same,inhibition of aggregation,[2],10.4% (inactive)
same,nuclei count,[2],91.1%
same,inhibition,[3],-18.3% (inactive)
same,nuclei count,[3],110%
same,fluorescence slope,[4],-0.454 (inactive)
same,NADPH fluorescence slope,[5],-4.2e-05 (inactive)
same,fluorescence slope,[6],0.00495 (inactive)
same,inhibition,[7],21.5% (inactive)
same,inhibition,[8],19.6% (inactive)
Cc1nc2cc(NC(=O)N3CC4(C)CC3CC(C)(C)C4)ccc2n1C (stereo not drawn),cell count,[1],657
same,inhibition,[1],2.1% (inactive)
same,inhibition of aggregation,[2],6.5% (inactive)
same,nuclei count,[2],104%
same,inhibition,[3],11.9% (inactive)
same,nuclei count,[3],105%
same,fluorescence slope,[4],-0.484 (inactive)
same,NADPH fluorescence slope,[5],-8.2e-05 (inactive)
same,fluorescence slope,[6],0.00526 (inactive)
same,inhibition,[7],-4.69% (inactive)
same,inhibition,[8],16.4% (inactive)
COC(=O)c1sc(NC(=O)COc2ccccc2OC)nc1C,cell count,[1],368
same,inhibition,[1],-4.7% (inactive)
same,inhibition of aggregation,[2],-9.7% (inactive)
same,nuclei count,[2],96.7%
same,inhibition,[3],-153% (inactive)
same,nuclei count,[3],122%
same,fluorescence slope,[4],-0.229 (inactive)
same,NADPH fluorescence slope,[5],-2.1e-05 (inactive)
same,fluorescence slope,[6],0.00636 (inactive)
same,inhibition,[7],9.11% (inactive)
same,inhibition,[8],2.53% (inactive)
CN(C(=O)c1ccno1)c1nnc(-c2cnccn2)s1,cell count,[1],596
same,inhibition,[1],-10.8% (inactive)
same,inhibition of aggregation,[2],10.8% (inactive)
same,nuclei count,[2],97.4%
same,inhibition,[3],-39.5% (inactive)
same,nuclei count,[3],107%
same,fluorescence slope,[4],-0.309 (inactive)
same,NADPH fluorescence slope,[5],-5.2e-05 (inactive)
same,fluorescence slope,[6],0.00542 (inactive)
same,inhibition,[7],5.76% (inactive)
same,inhibition,[8],10.1% (inactive)
O=C(NCc1ccco1)c1cc2c(s1)CSC2,cell count,[1],473
same,inhibition,[1],-4.3% (inactive)
same,inhibition of aggregation,[2],3.2% (inactive)
same,nuclei count,[2],105%
same,inhibition,[3],-31.1% (inactive)
same,nuclei count,[3],118%
same,fluorescence slope,[4],-0.544 (inactive)
same,NADPH fluorescence slope,[5],1.9e-05 (inactive)
same,fluorescence slope,[6],0.00557 (inactive)
same,inhibition,[7],9.74% (inactive)
same,inhibition,[8],12.5% (inactive)
CCNC(=O)CC1C(=O)N(c2ccc(F)cc2)C(=O)N1CCC(C)C (stereo not drawn),cell count,[1],357
same,inhibition,[1],-10.8% (inactive)
same,inhibition of aggregation,[2],17.4% (inactive)
same,nuclei count,[2],92.3%
same,inhibition,[3],-21.1% (inactive)
same,nuclei count,[3],106%
same,fluorescence slope,[4],-0.525 (inactive)
same,NADPH fluorescence slope,[5],-5.9e-06 (inactive)
same,fluorescence slope,[6],0.00457 (inactive)
same,inhibition,[7],4.4% (inactive)
same,inhibition,[8],15.9% (inactive)
CCOC(=O)C1CCN(C(=O)c2c(-c3c(Cl)cccc3Cl)noc2C)CC1,cell count,[1],376
same,inhibition,[1],1.6% (inactive)
same,inhibition of aggregation,[2],20.9% (inactive)
same,nuclei count,[2],94.8%
same,inhibition,[3],-89.8% (inactive)
same,nuclei count,[3],110%
same,fluorescence slope,[4],-0.557 (inactive)
same,NADPH fluorescence slope,[5],-4.4e-05 (inactive)
same,fluorescence slope,[6],0.00598 (inactive)
same,inhibition,[7],4.89% (inactive)
same,inhibition,[8],12.6% (inactive)
CCN(CC)c1ccc2c(c1)CCCN2,cell count,[1],669
same,inhibition,[1],6.8% (inactive)
same,inhibition of aggregation,[2],2.8% (inactive)
same,nuclei count,[2],91%
same,inhibition,[3],-36.1% (inactive)
same,nuclei count,[3],126%
same,fluorescence slope,[4],-0.559 (inactive)
same,NADPH fluorescence slope,[5],3.7e-05 (inactive)
same,fluorescence slope,[6],0.00991 (inactive)
same,inhibition,[7],8.33% (inactive)
same,inhibition,[8],1.7% (inactive)
OCc1nc2ccccc2n1CC(O)Cn1ccc2ccccc21 (stereo not drawn),cell count,[1],463
same,inhibition,[1],2.9% (inactive)
same,inhibition of aggregation,[2],-7.1% (inactive)
same,nuclei count,[2],98.2%
same,inhibition,[3],-71.2% (inactive)
same,nuclei count,[3],117%
same,fluorescence slope,[4],-0.577 (inactive)
same,NADPH fluorescence slope,[5],-5e-05 (inactive)
same,fluorescence slope,[6],0.00376 (inactive)
same,inhibition,[7],1.37% (inactive)
same,inhibition,[8],-8.82% (inactive)
Cc1cccc(C)c1OCC(=O)Nc1cccc(NC(=O)c2ccco2)c1,cell count,[1],464
same,inhibition,[1],-9.5% (inactive)
same,inhibition of aggregation,[2],23.3% (inactive)
same,nuclei count,[2],87.7%
same,inhibition,[3],-10.3% (inactive)
same,nuclei count,[3],96.3%
same,fluorescence slope,[4],-0.447 (inactive)
same,NADPH fluorescence slope,[5],5.1e-06 (inactive)
same,fluorescence slope,[6],0.00569 (inactive)
same,inhibition,[7],13.3% (inactive)
same,inhibition,[8],9.13% (inactive)
CS(=O)(=O)Nc1ccc(C(=O)NCc2ccco2)cc1,cell count,[1],499
same,inhibition,[1],-0.3% (inactive)
same,inhibition of aggregation,[2],16.6% (inactive)
same,nuclei count,[2],60%
same,inhibition,[3],11.9% (inactive)
same,nuclei count,[3],105%
same,fluorescence slope,[4],-0.571 (inactive)
same,NADPH fluorescence slope,[5],1.2e-06 (inactive)
same,fluorescence slope,[6],0.00586 (inactive)
same,inhibition,[7],5.42% (inactive)
same,inhibition,[8],16.9% (inactive)
